Peptide text beside a SMILES is read from it.

Inhibition and Ki data for 28 molecules are collected here from ChEMBL document CHEMBL3244066, “Inhibition of histidine decarboxylase. Derivatives of histidine” (J Med Chem, 1977).

Experiment [1] has as its target T1, Histidine decarboxylase (Rattus norvegicus) (UniProt P16453).
T1 sequence (whole entry): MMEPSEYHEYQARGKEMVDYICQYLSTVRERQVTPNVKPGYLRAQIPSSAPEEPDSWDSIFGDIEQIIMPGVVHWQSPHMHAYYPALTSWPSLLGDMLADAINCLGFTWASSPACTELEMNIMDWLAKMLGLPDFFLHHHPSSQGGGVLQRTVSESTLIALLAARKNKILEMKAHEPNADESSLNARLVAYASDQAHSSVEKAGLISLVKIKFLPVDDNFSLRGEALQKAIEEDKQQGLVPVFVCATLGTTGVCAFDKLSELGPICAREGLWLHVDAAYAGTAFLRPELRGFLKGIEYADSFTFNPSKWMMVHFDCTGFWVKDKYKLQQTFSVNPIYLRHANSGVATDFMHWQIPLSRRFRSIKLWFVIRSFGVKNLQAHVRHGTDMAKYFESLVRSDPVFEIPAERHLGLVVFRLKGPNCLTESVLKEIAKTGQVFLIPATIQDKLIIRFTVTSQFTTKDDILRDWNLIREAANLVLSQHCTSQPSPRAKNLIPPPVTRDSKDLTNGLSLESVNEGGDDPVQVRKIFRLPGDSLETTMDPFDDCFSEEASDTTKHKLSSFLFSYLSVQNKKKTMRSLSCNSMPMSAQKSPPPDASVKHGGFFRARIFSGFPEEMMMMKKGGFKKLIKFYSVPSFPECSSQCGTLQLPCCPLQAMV
Put plainly: Inhibition of histidine decarboxylase in Sprague-Dawley rat stomach assessed as decrease in 14CO2 production using L-histidine-carboxyl-14C as substrate at 0.004 mM by scintillation counting analysis. The method in brief: (§1)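 Enzyme from rat stomach: homogenized in 0.1 M K phosphate–0.1 mM pyridoxal phosphate, pH 6.9, at 0–4 °C. Then 39 000g and 100 000g spins and a 20–45% ammonium sulfate cut. Assayed in triplicate with 0.05 M K phosphate, pH 6.9, 0.03 mM PLP and 0.24 mM L-histidine-carboxyl-14C (final) for 30 min at 37 °C. Inhibitors were fresh in water, generally 0.1 mM. HCl-released 14CO2 was trapped on Hyamine paper for 1 h and counted. % inhibition was taken after blank subtraction.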

The next experiment addresses T2, Histidine decarboxylase (Rattus norvegicus, UniProt P16453).
T2 sequence (P16453 whole entry): T1 sequence (whole entry)
Put plainly: Inhibition of histidine decarboxylase in Sprague-Dawley rat stomach assessed as decrease in 14CO2 production using L-histidine-carboxyl-14C as substrate by Dixon plot analysis. A digest of the protocol:
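Ki from a Dixon plot of reciprocal activity versus inhibitor concentration. Used the ammonium sulfate–fractionated rat stomach extract, 0.24 mM L-histidine-carboxyl-14C, 0.03 mM PLP, pH 6.9 phosphate, 30 min at 37 °C, and Hyamine trapping of 14CO2 with scintillation counting. Inhibitor was run in duplicate at four concentrations from 1 to 50 μM.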

In experiment [2] the target is T1, Histidine decarboxylase (Rattus norvegicus). Put plainly: Inhibition of histidine decarboxylase in Sprague-Dawley rat stomach assessed as decrease in 14CO2 production using L-histidine-carboxyl-14C as substrate at 0.50 mM by scintillation counting analysis. A digest of the protocol: as §1
Experiment [3] has the same target. Put plainly: Inhibition of histidine decarboxylase in Sprague-Dawley rat stomach assessed as decrease in 14CO2 production using L-histidine-carboxyl-14C as substrate at 0.012 mM by scintillation counting analysis. A digest of the protocol: as §1
The target is the same in experiment [4]. The experiment in a line: Inhibition of histidine decarboxylase in Sprague-Dawley rat stomach assessed as decrease in 14CO2 production using L-histidine-carboxyl-14C as substrate at 0.10 mM by scintillation counting analysis. The method in brief:
as §1

The target is the same in experiment [5]. Put plainly: Inhibition of histidine decarboxylase in Sprague-Dawley rat stomach assessed as decrease in 14CO2 production using L-histidine-carboxyl-14C as substrate at 0.32 mM by scintillation counting analysis. The method in brief: as §1
The target is the same in experiment [6]. The experiment in a line: Inhibition of histidine decarboxylase in Sprague-Dawley rat stomach assessed as decrease in 14CO2 production using L-histidine-carboxyl-14C as substrate at 0.13 mM by scintillation counting analysis. The method in brief:
as §1

Turning to `COC(=O)[C@@H](N)Cc1c[nH]cn1`, in experiment [1], the inhibition came out at 50%. Further, the Ki on Histidine decarboxylase came to 1800 nM.
Take `CC(=O)N[C@@H](Cc1c[nH]cn1)C(=O)O`: the inhibition in experiment [2] came to 0%.
With `CCOC(=O)[C@@H](N)Cc1c[nH]cn1`, the inhibition in experiment [3] stood at 50%.
In the case of `COC(=O)CCc1c[nH]cn1`, the inhibition in experiment [4] worked out at 10%.
Still for that read-out and setting: next, `COC(=O)[C@@H](N)Cc1nc[nH]c1[N+](=O)[O-]`: 3%.
In the case of `C[C@](N)(Cc1c[nH]cn1)C(=O)O`, the values for the inhibition in experiment [5] and in experiment [4] were 50% and 19%, respectively.
Consider `C[n+]1c[nH]cc1C[C@H](N)C(=O)O`, for which the inhibition in experiment [4] was determined as 0%.
Same read-out and setting: the figure for `Cn1cnc(C[C@H](N)C(=O)O)c1` is 0%.
Consider `N[C@@H](Cc1cnc[nH]1)C(=O)NO`, for which the inhibition in experiment [4] was determined as 14%.
Still for that read-out and setting: the figure for `N[C@@H](Cc1nc[nH]c1[N+](=O)[O-])C(=O)O` is 0%.
For `O=C(O)CCc1c[nH]cn1`, the inhibition in experiment [6] was 9%.
On the same count and under the same terms, next, `O=C(O)[C@@H](O)Cc1c[nH]cn1`: 0%.
For the molecule `N[C@@H](Cc1c[nH]cn1)C(=O)NCC(=O)O` (H-His-Gly-OH), the inhibition in experiment [4] came out at 0%.
The same measure, in the same setting: next, `CCCC(Cc1c[nH]cn1)(C(=O)OC)[N+](=O)[O-]` (racemic): 32%; `CCCC(N)(Cc1c[nH]cn1)C(=O)OC` (racemic): 2%.
Still for that read-out and setting: next, `CCCCC(Cc1c[nH]cn1)(C(=O)OC)[N+](=O)[O-]` (racemic): 24%; `CCCCC(N)(Cc1c[nH]cn1)C(=O)O` (racemic): 3%; `CCCCC(N)(Cc1c[nH]cn1)C(=O)OC` (racemic): 0%.
With `CCCCOC(=O)C(N)Cc1c[nH]cn1` (racemic), in experiment [4], the inhibition came out at 62%.
The same measure, in the same setting: the figure for `CCCOC(=O)C(N)Cc1c[nH]cn1` (racemic) is 22%; for `CCOC(=O)C(CC)(Cc1c[nH]cn1)[N+](=O)[O-]` (racemic) it is 5%.
The same measure, in the same setting: next, `CCOC(=O)C(Cc1c[nH]cn1)(c1ccccc1)[N+](=O)[O-]` (racemic): 22%.
The same measure, in the same setting: next, `CCOC(=O)C(N)(CC)Cc1c[nH]cn1` (racemic): 13%.
`CNC(=O)C(N)Cc1c[nH]cn1` (racemic): the inhibition in experiment [4] was found to be 0%.
Same read-out and setting: the figure for `COC(=O)C(C)(Cc1c[nH]cn1)[N+](=O)[O-]` (racemic) is 25%.
On to `COC(=O)C(C)(N)Cc1c[nH]cn1` (racemic), for which the inhibition in experiment [4] was determined as 3%.
Take `Cc1nc(CC(N)C(=O)O)c[nH]1` (racemic): in experiment [4], the inhibition is 0%.
Same read-out and setting: next, `O=C(O)C(Br)Cc1cnc[nH]1` (racemic): 13%.
